# Measurements collected from several papers.
# Each line is one published result; the experiments were not run side by side.
# Cell line: HL-60
# Effect on: cell growth or viability
Compound,method,time,setting,IC50
COc1cc(Nc2nccc(-c3cnn4nc(OC)ccc34)n2)cc(C(F)(F)F)c1,ATP luminescence,,,0.21 µM
COc1cc(O)c(C(=O)c2ccccc2)cc1S(=O)(=O)O,resazurin,72 h,dark,> 100 µM
CC[C@@H](C)[C@H](N)C(=O)N1Cc2ccccc2C1,ATP luminescence,48 h,,2.14 µM
O=C(Nc1nnc(-c2cc3ccccc3[nH]2)s1)c1cc2c([nH]c3ccccc32)c(-c2ccc(F)cc2)n1,MTT,72 h,,9.85 µM
CN1c2ccccc2C(=O)N2[C@H](C(=O)Nc3ccc(C(=O)Nc4ccccc4N)cc3)Cc3c([nH]c4ccccc34)[C@@H]12,,,,0.56 µM
COc1ccc(C(=O)CC(=O)c2ccc(C(C)(C)C)cc2)cc1,,,dark,~30 µM
CCCCN(Cc1ccc(C(=O)NO)cc1)C(=O)Nc1ccccc1,ATP luminescence,72 h,,0.894 µM
COc1cccc2c1C(=O)c1c(O)c3c(c(O)c1C2=O)C[C@@](O)(C(=O)CO)C[C@@H]3O[C@H]1C[C@H](N)[C@H](O)[C@H](C)O1,MTT,72 h,,1.08 µM
O=c1[nH]c(=S)n(Cc2ccc(Cl)cc2CNCC(F)(F)F)c2cc[nH]c12,,,,1.3 µM
Cn1c(-c2nnc(NC(=O)c3cc4c([nH]c5ccccc54)c(-c4ccc(F)cc4)n3)s2)cc2ccccc21,MTT,72 h,,37.2 µM
CCCON(Cc1ccc(C(=O)NO)cc1)C(=O)Nc1ccccc1,ATP luminescence,72 h,,1.69 µM
COc1cc([C@@H]2c3cc4c(cc3[C@@H](O[C@@H]3O[C@@H]5CO[C@@H](C)O[C@H]5[C@H](O)[C@H]3O)[C@H]3COC(=O)[C@H]23)OCO4)cc(OC)c1O,MTT,48 h,,0.31 µM
